Compound activity deposited in PubChem BioAssay by several laboratories.
Rows were chosen to be rich in hits. Some 3.4% of all compounds tested hit in one or more screens of this group.
APOBEC3G inh: inhibitors of human APOBEC3G DNA deaminase. Q9HC16. recombinant A3G, ssDNA deamination FAM/TAMRA fluorescence. inhibition, % at 20 µM. 330,000 tested, 0.28% active. AID 493012;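 active = inhibition of at least 40% at 20 µM, with no more than 30% in the related APOBEC3A deaminase screen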;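 also: plate controls were DMSO wells with A3G for no effect and wells lacking A3G enzyme for full effect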
Arr AP2 block: blocks beta-arrestin peptide binding to AP2 adaptin. FITC-arrestin peptide / GST-AP2 beads, flow cytometry; AP2 beta2 appendage carries R879A mutation. inhibition, % at 10 µM. 340,000 tested, 0.31% active. AID 504490;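 active = inhibition above a set limit, near 3 SD of compounds lacking own fluorescence, cut at about 54% in these data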;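 also: plate controls were DMSO wells for no effect and 5 µM unlabelled arrestin peptide for full effect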
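System: GST-AP2 R879A glutathione beads; medium: PBS, Tween 20 0.05%, BSA 0.1%; reagent: fluorescein-tagged arrestin peptide at 50 nM final; schedule: pre-incubation 12 min, peptide binding 1 h, room temperature; detection: flow cytometry, FL1 (488/535 nm); read-out: inhibition as reduced fluorescein signal on beads, percent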
PolyA inhibitor: blocks polyadenylation in yeast reporter cells. S. cerevisiae SKY197-pL101 polyadenylation reporter, beta-gal luminescence; efflux-impaired pdr1/pdr3 knockout yeast; score 100 = 6 SD above DMSO. activity score, % at 12 µM. 300,000 tested, 0.02% active. AID 1875;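 active = lowest replicate activity score at least 50, where 100 means six control SD above control mean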;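 also: yeast exposed to compound for 9 h at 30 °C; higher score means more reporter readthrough which indicates perturbed polyadenylation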
A3A deaminase: human APOBEC3A DNA deaminase inhibition; P31941; recombinant A3A, FAM/TAMRA ssDNA deamination fluorescence; inhibition, % at 20 µM; 330,000 tested, 0.41% active; AID 493011;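 active = at least 40% inhibition at 20 µM here, with at most 30% in a related deaminase screen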;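 also: plate controls were A3A with DMSO for no effect and wells lacking A3A enzyme for full effect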
Target sequence (P31941 whole entry, looked up): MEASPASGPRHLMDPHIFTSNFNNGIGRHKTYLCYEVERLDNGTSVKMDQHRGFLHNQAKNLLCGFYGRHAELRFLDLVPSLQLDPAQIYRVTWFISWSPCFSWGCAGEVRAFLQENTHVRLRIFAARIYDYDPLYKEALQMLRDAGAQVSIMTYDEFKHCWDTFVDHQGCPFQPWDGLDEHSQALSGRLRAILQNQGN
UCH37 inh: blocks the human deubiquitinase UCH37; AID 588478; purified proteasome/UCH37, Ub-AMC cleavage fluorescence; 330,000 tested, 0.33% active; inhibition, % (test concentration not listed); Q9Y5K5;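 active = mean inhibition over replicate wells above about 20%, limit read from the data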;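 also: 0% = compound-free wells with enzyme and 100% = wells lacking proteasome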
Target sequence (Q9Y5K5 whole entry, looked up): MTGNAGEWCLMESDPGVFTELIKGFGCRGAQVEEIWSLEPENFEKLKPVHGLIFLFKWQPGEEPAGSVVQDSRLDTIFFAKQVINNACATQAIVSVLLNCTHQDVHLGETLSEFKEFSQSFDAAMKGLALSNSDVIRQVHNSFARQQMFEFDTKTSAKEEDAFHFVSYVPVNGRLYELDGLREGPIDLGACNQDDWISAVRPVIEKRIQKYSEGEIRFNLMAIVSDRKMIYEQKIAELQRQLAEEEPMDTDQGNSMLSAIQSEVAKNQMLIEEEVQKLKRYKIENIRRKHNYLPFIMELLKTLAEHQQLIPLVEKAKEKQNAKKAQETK
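Material: Human UCH37 enzyme supplied as purified proteasome complex | Schedule: 30 min preincubation with enzyme, 25 min cleavage at room temperature | Detection: AMC fluorescence 355/460 nm | Measure: % inhibition of Ub-AMC cleavage fluorescence | Controls: Wells without proteasome as full block, compound-free enzyme plus substrate as uninhibited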
AHR activator: activators of human aryl hydrocarbon receptor; AID 2796; 320,000 tested, 2.5% active; AHR-responsive luciferase reporter cells, luminescence; P35869; activation, % at 5 µM; in the data active = activation above about 47%;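 also: 0% = vehicle wells and 100% = reference agonist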
AHR act confirm: confirmation of human aryl hydrocarbon receptor activators. shares compounds with AHR activator. human cells, AHR-responsive luciferase reporter, luminescence. activation, % at 9 µM. 2,300 tested, 87% active; in the data active = activation above about 49%;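 also: HepG2 hepatoma cells carrying a DRE-driven firefly luciferase reporter; 0% = vehicle wells and 100% = reference agonist wells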
PXR act counter: counter-screen for AHR activators: human PXR activators. AID 434939. activation, % at 11.6 µM. 2,300 tested, 88% active. cell-based PXR reporter, luciferase luminescence. shares compounds with AHR activator; in the data active = activation above about 11%;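 also: human hepatoma DPX-2 cells expressing full-length human PXR; 0% = DMSO and 100% = reference agonist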
* = called active by the depositor; i = inactive; . = not tested or not shown.

SMILES	APOBEC3G inh	Arr AP2 block	PolyA inhibitor	A3A deaminase	UCH37 inh	AHR activator	AHR act confirm	PXR act counter
O=C(c1cc2cc(F)ccc2[nH]1)N1CCc2ccccc2C1	-4	20	-10	0	0	82*	110*	46*
O=c1c2ccccc2nc(SCc2nc3ccccc3s2)n1CCCO	-13	-3	18	-5	-6	89*	107*	52*
O=C1NC(c2ccncc2)Nc2ccccc21 (stereo not drawn)	-4	0	7	0	-24	12	.	.
O=C(Nc1ccc(C(F)(F)F)cc1)c1ccc2nc[nH]c2c1	-4	-8	8	0	2	106*	98*	10*
O=C(NC(=S)Nc1ccccc1N1CCOCC1)c1ccccc1F	-4	35	11	-5	2	95*	73*	31*
N=C(N)N=Nc1c(O)[nH]c2ccc(Br)cc12	-4	3	5	0	15	93*	88*	28*
CC(=NNC(=O)COc1ccc(C)cc1[N+](=O)[O-])c1cccs1	.	.	.	.	2	.	.	.
Cc1ccccc1/C=C\c1nc2ccccc2c(=O)[nH]1	-4	35	-13	-2	-150	38	.	.
C=CCNC(=S)N/N=C(\C)c1ccc(-n2ccnc2)cc1	-5	19	-3	-3	.	89*	106*	19*
CCc1c(C)sc(NC(=O)c2cccs2)c1C#N	-3	14	-15	-5	-55	90*	90*	39*
COc1cc(Br)cc(C=NNC(=O)Cc2ccccc2)c1O	.	.	.	.	0	.	.	.
Cc1cc(C)cc(C(=O)NCc2ccc3c(c2)OCO3)c1	-8	2	9	-4	3	106*	75*	52*
CCc1ccc(S(=O)(=O)/N=C2\C=CC(=O)c3ccccc32)cc1	-9	.	.	-4	.	112*	93*	164*
COc1ccccc1NC(=O)c1sc2ncn(CC(=O)N3CCC(C)CC3)c(=O)c2c1C	-9	-6	-10	-7	-20	15	.	.
CCn1c(C)cc(/C=C2/NC(=O)N(Cc3ccccc3F)C2=O)c1C	-2	1	4	-1	-15	84*	59*	162*
Cc1ccsc1C=NN=C1C(=O)Nc2ccccc21	.	.	.	.	2	.	.	.
CCc1ccc(S(=O)(=O)Nc2ccc(-c3nc4cccnc4s3)cc2)s1	-3	-2	20	-1	i	88*	82*	20*
Cc1c(=O)n(OCc2ccccc2F)c2ccccc2[n+]1[O-]	0	-4	0	0	-10	94*	139*	26*
CC1CN(S(=O)(=O)c2cccc(C(=O)OCc3cc(=O)oc4cc(O)ccc34)c2)CC(C)O1 (stereo not drawn)	1	-5	11	12	-68	0	.	.
CCN(c1ccccc1)S(=O)(=O)c1ccc(Cl)c(NC(=O)COC(=O)c2ccc(O)cc2)c1	-3	0	-4	0	1	1	.	.
CCOc1ccc(Cl)cc1C=NNC(=O)CNC(=O)c1ccccc1	.	.	.	.	-6	.	.	.
[O-]/[N+](=C\c1ccccc1)c1ccc(Br)cc1	-9	3	.	-2	-1	88*	114*	14*
CCOc1cc(C=Nn2cnnc2)ccc1OC(=O)c1cccc([N+](=O)[O-])c1	.	.	.	.	2	.	.	.
C/C(=N\NC(=O)C(=O)Nc1cc(Cl)ccc1Cl)c1ccncc1	-1	9	-5	0	.	89*	1	10
COC(=O)COc1ccc(C=NNS(=O)(=O)c2ccccc2)cc1	.	.	.	.	3	.	.	.
SMILES	APOBEC3G inh	Arr AP2 block	PolyA inhibitor	A3A deaminase	UCH37 inh	AHR activator	AHR act confirm	PXR act counter
COc1ccc2nc(N3CCOCC3)cc(C)c2c1	-8	5	16	-3	-329	-5	.	.
O=C1C2C3C=CC(CC3)C2C(=O)N1c1ccc(Cl)cc1 (stereo not drawn)	-5	43	-6	-5	1	-2	.	.
CC1CC(OCC(O)CN2CCOCC2)CC(C)(C)C1 (stereo not drawn)	0	13	6	4	-2	7	.	.
N#CCC(=O)NNC(=S)NC(=O)C(c1ccccc1)c1ccccc1	-7	-8	-7	0	3	-2	.	.
Cc1nn(CC(=O)N2CCC(N3CCCCC3)CC2)c(=O)c2c1sc1ccccc12	-4	4	18	-3	2	0	.	.
O=C(Nc1ccc2c(c1)OCO2)c1n[nH]c(=O)c2ccccc12	1	28	1	7	7	132*	132*	43*
Cc1ccc(S(=O)(=O)N=C(c2ccc(F)cc2)N(C)C)cc1	.	.	.	.	1	.	.	.
CC(C)Nc1nc(NC(C)C)nc(Oc2ccc(C=NO)cc2)n1	.	.	.	.	0	.	.	.
Cc1ccccc1C(=O)NC(=S)NCCc1ccccc1	3	3	8	-6	0	86*	104*	27*
Cc1cccc(C)c1NC(=O)CN(C)C(=O)c1cc([N+](=O)[O-])ccc1N1CCOCC1	7	-3	3	2	9	3	.	.
O=C1C2C(C(=O)N1N=Cc1cccc([N+](=O)[O-])c1)C1C=CC2C12CC2 (stereo not drawn)	.	.	.	.	4	.	.	.
